Results published in ChEMBL document CHEMBL1139658, “Synthesis and screening of bicyclic carbohydrate-based compounds: a novel type of antivirals” (Bioorg Med Chem Lett, 2006).
≈ marks a conversion by molar mass, not a printed value.

Legend:
Cytomegalovirus [1] = assay: Antiviral activity against Cytomegalovirus Davies in human embryonic lung cells; format: functional, organism-based; details: Human betaherpesvirus 5, Davies
Procedure, shortened: (§1)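 HEL cell monolayers infected at 20 PFU per well, adsorbed 2 h at 37 °C. Medium with serial compound dilutions then added. Giemsa stain on day 7 and plaques counted under the microscope. IC50 is the concentration giving 50% inhibition of virus-induced plaque formation. Minimum cytotoxic concentration scored on day 7 as the lowest concentration causing visible change to the confluent cells.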

Cytomegalovirus [2] = assay: Antiviral activity against Cytomegalovirus AD-169 in human embryonic lung cells; format: functional, organism-based; details: Human betaherpesvirus 5, AD-169, lung; procedure, shortened: as §1
HEL = assay: Cytotoxicity against human embryonic lung cells; format: functional
Procedure, shortened: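 Two HEL cell toxicity read-outs. Cell growth (CC50): growing HEL cells in 96-well plates were given serial compound concentrations for 3 days, then trypsinized and counted with a Coulter counter; CC50 is the concentration cutting cell growth by 50%. Morphology (MCC): on confluent monolayers during the antiviral assay, this is the lowest concentration with microscopically visible toxicity at day 7.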

Row | Structure (SMILES) | IC50 (Cytomegalovirus [1]) | IC50 (Cytomegalovirus [2]) | CC50 (HEL) | MCC (HEL)
1 | CO[C@@H]1[C@@H](OC)[C@H](c2ccccc2)O[C@@H]2CO[C@@H](C3CCCCC3)O[C@@H]12 | 3.5 µg/mL (≈ 9.66 µM) | 3.2 µg/mL (≈ 8.83 µM) | 28 µg/mL (≈ 77.2 µM) | 20 µg/mL
2 | C=CCO[C@@H]1[C@@H](OCC=C)[C@H](Cc2ccccc2)O[C@@H]2CO[C@@H](c3ccccc3)O[C@@H]12 | 1 µg/mL (≈ 2.37 µM) | 1.2 µg/mL (≈ 2.84 µM) | > 50 µg/mL | 20 µg/mL
3 | CO[C@@H]1[C@@H](OC)[C@H](c2ccccc2)O[C@@H]2CO[C@@H](c3ccc(-c4ccccc4)cc3)O[C@@H]12 | 0.6 µg/mL (≈ 1.39 µM) | 0.8 µg/mL (≈ 1.85 µM) | > 50 µg/mL | ≥ 16 µg/mL
4 | O[C@@H]1[C@@H](O)[C@H](c2ccccc2)O[C@@H]2CO[C@@H](c3ccc4ccccc4c3)O[C@@H]12 | 1.8 µg/mL (≈ 4.76 µM) | 1.3 µg/mL (≈ 3.44 µM) | 21 µg/mL (≈ 55.5 µM) | ≥ 400 µg/mL
5 | CO[C@@H]1[C@@H](OC)[C@H](c2ccccc2)O[C@@H]2CO[C@@H](c3ccc(Cl)cc3)O[C@@H]12 | 4 µg/mL (≈ 10.2 µM) | 5 µg/mL (≈ 12.8 µM) | > 50 µg/mL | ≥ 100 µg/mL
6 | CO[C@H]1[C@@H]2O[C@H](c3ccccc3)OC[C@H]2O[C@@H](c2ccccc2)[C@H]1OC | > 50 µg/mL | > 50 µg/mL |  | 400 µg/mL
7 | O=[N+]([O-])c1ccc([C@@H]2OC[C@H]3O[C@@H](c4ccccc4)[C@H](O)[C@@H](O)[C@@H]3O2)cc1 | 9.3 µg/mL (≈ 24.9 µM) | 10 µg/mL (≈ 26.8 µM) | > 50 µg/mL | 50 µg/mL
8 | O[C@@H]1[C@@H](O)[C@H](c2ccccc2)O[C@@H]2CO[C@@H](c3ccc(C(F)(F)F)cc3)O[C@@H]12 | 1.6 µg/mL (≈ 4.04 µM) | 1.6 µg/mL (≈ 4.04 µM) | 35 µg/mL (≈ 88.3 µM) | 400 µg/mL
9 | CCCCCO[C@@H]1[C@@H](OCCCCC)[C@H](c2ccccc2)O[C@@H]2CO[C@@H](c3ccccc3)O[C@@H]12 | 2.4 µg/mL (≈ 5.12 µM) | > 3.2 µg/mL | 182 µg/mL (≈ 388 µM) | 16 µg/mL
10 | C=CC[C@@H]1O[C@@H]2CO[C@@H](c3ccccc3)O[C@H]2[C@H](OC)[C@H]1OC | > 50 µg/mL | > 50 µg/mL |  | 
11 | O[C@@H]1[C@@H](O)[C@H](c2ccccc2)O[C@@H]2CO[C@@H](c3ccc(Cl)cc3)O[C@@H]12 | 10 µg/mL (≈ 27.6 µM) | 14 µg/mL (≈ 38.6 µM) | > 50 µg/mL | ≥ 100 µg/mL
12 | CO[C@@H]1[C@@H](OC)[C@H](c2ccccc2)O[C@@H]2CO[C@@H](c3cccc(Cl)c3)O[C@@H]12 | 3.2 µg/mL (≈ 8.19 µM) | 5 µg/mL (≈ 12.8 µM) |  | ≥ 40 µg/mL
13 | CO[C@@H]1[C@@H](OC)[C@H](c2ccccc2)O[C@@H]2CO[C@@H](c3ccc4ccccc4c3)O[C@@H]12 | 0.8 µg/mL (≈ 1.97 µM) | 0.47 µg/mL (≈ 1.16 µM) | > 50 µg/mL | ≥ 16 µg/mL
14 | CCO[C@@H]1[C@@H](OCC)[C@H](Cc2ccccc2)O[C@@H]2CO[C@@H](c3ccccc3)O[C@@H]12 | 3 µg/mL (≈ 7.53 µM) | 2.6 µg/mL (≈ 6.52 µM) | > 50 µg/mL | > 120 µg/mL
15 | CO[C@@H]1[C@@H](OC)[C@H](c2ccccc2)O[C@@H]2CO[C@@H](c3ccccc3)O[C@@H]12 | 2.4 µg/mL (≈ 6.73 µM) | 2 µg/mL (≈ 5.61 µM) |  | 
16 | CO[C@H]1[C@H]2O[C@H](c3ccccc3)OC[C@H]2O[C@@H](c2ccccc2)[C@@H]1OC | > 50 µg/mL | > 50 µg/mL |  | > 400 µg/mL
17 | CC(C)CO[C@@H]1[C@@H](OCC(C)C)[C@@H](c2ccccc2)O[C@@H]2CO[C@@H](c3ccccc3)O[C@@H]12 | 3.2 µg/mL (≈ 7.26 µM) | 2.6 µg/mL (≈ 5.9 µM) |  | 40 µg/mL
18 | C#CCO[C@@H]1[C@@H](OCC#C)[C@H](c2ccccc2)O[C@@H]2CO[C@@H](c3ccccc3)O[C@@H]12 | 3 µg/mL (≈ 7.42 µM) | 5 µg/mL (≈ 12.4 µM) |  | 40 µg/mL
19 | CO[C@@H]1[C@@H](OC)[C@H](Cc2ccccc2)O[C@@H]2CO[C@@H](c3ccccc3)O[C@@H]12 | 5 µg/mL (≈ 13.5 µM) | 20 µg/mL (≈ 54 µM) | > 50 µg/mL | 20 µg/mL
20 | CO[C@@H]1[C@@H](OC)[C@H](c2ccccc2)O[C@@H]2CO[C@@H](c3ccc(C(F)(F)F)cc3)O[C@@H]12 | 3.1 µg/mL (≈ 7.3 µM) | 1.5 µg/mL (≈ 3.53 µM) | > 50 µg/mL | ≥ 16 µg/mL
21 | C#CCO[C@@H]1[C@@H](OCC#C)[C@H](Cc2ccccc2)O[C@@H]2CO[C@@H](c3ccccc3)O[C@@H]12 | 0.5 µg/mL (≈ 1.19 µM) | 0.5 µg/mL (≈ 1.19 µM) |  | 40 µg/mL
